Measured values published in PMC6267549 (Clinical Pharmacokinetics, 2018).
“Also recorded” adds a separate entry of the source. Like-named read-outs stand apart in the source and are kept apart here.

Legend:
[1] = SNAC plasma pharmacokinetics after ten once-daily doses of oral semaglutide; type: in vivo, human; settings: for tmax,Day10: median (minimum, maximum)
Procedure, shortened: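 Oral tablets (300 mg SNAC) given once daily, 5 mg semaglutide days 1–5 then 10 mg days 6–10, with 120 mL water after >6 h fast and no intake for 30 min after. K3EDTA plasma sampled, including extra points within 24 h after last dose, stored at -20 °C. SNAC measured by LC-MS/MS after in-line solid-phase preparation against an analogue IS (5.00-2000 ng/mL, fivefold dilution above). AUC24 by linear trapezoid; Cmax and tmax observed.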

[2] = Semaglutide and SNAC urine bioanalysis / renal clearance; type: in vivo, human; settings: for CLR: based on 0–36 h after the tenth dosing, geometric mean (CV)
Procedure, shortened: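 Urine collected pre-dose day 1 and fractionated over set intervals on days 10–11 after the tenth dose, then stored at -20 °C. 1% Triton X-100 added, 1 part per 9 parts urine. Semaglutide and SNAC quantified by the plasma LC-MS/MS methods with ranges corrected by 1.111. Renal clearance derived over 0–36 h after the tenth dose.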

[3] = Effect of haemodialysis on semaglutide and SNAC exposure in subjects with ESRD; type: in vivo, human
Procedure, shortened: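 ESRD subjects on haemodialysis three times weekly, started right after dosing (blood flow 500-600 mL/min, ultrafiltration 0-23 mL/min, low- or high-flux membranes). Semaglutide: observed AUC 144–148 h during day-16 dialysis divided by predicted AUC, with λz taken from inter-dialysis plasma levels at 76, 96, 120 and 144 h. SNAC: AUC4 on dialysis day 9 vs non-dialysis day 10, compared by log-scale linear model (dialysis, subject fixed).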

[4] = type: in vivo, human; settings: once-daily oral semaglutide, not characterised in the trial
Procedure, shortened: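 Ten once-daily oral doses given, 5 mg for 5 days then 10 mg for 5 days, fasted. Plasma sampled pre-dose and to 504 h after the last dose, K3EDTA, stored at -20 °C. Semaglutide measured by LC-MS/MS after protein precipitation (0.729-60.8 nmol/L, 1/concentration² weighting). t½ = ln(2)/λz, with λz from log-linear regression on the terminal phase.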

[5] = subcutaneous administration; humans; cited from earlier work
[6] = subcutaneous administration; rats; cited from earlier work
[7] = subcutaneous administration; monkeys; cited from earlier work
[8] = mild renal impairment vs normal renal function
[9] = moderate renal impairment vs normal renal function
[10] = severe renal impairment vs normal renal function

O=C([O-])CCCCCCCNC(=O)c1ccccc1O.[Na+] [SNAC, sodium N-(8-[2-hydroxybenzoyl]amino) caprylate]
AUC24,Day10 ([1]; ESRD (n = 11), after tenth dose, geometric mean (CV)): 1471.4 (27.0) nmol·h/L
tmax,Day10 ([1]; ESRD (n = 11), after tenth dose): 0.83 (0.17, 5.00) h
estimated ratio Cmax,Day10 ([1]; ESRD vs normal renal function): 0.79
estimated ratio of the AUC24,Day10 ([1]; ESRD vs normal renal function): 1.32
AUC24,Day10 ([1]; mild renal impairment (n = 12), after tenth dose, geometric mean (CV)): 1311.6 (31.5) nmol·h/L
tmax,Day10 ([1]; mild renal impairment (n = 12), after tenth dose): 0.58 (0.33, 2.50) h
estimated ratio Cmax,Day10 [1, 8]: 0.94
estimated ratio of the AUC24,Day10 [1, 8]: 1.19
AUC24,Day10 ([1]; moderate renal impairment (n = 12), after tenth dose, geometric mean (CV)): 1335.9 (34.6) nmol·h/L
tmax,Day10 ([1]; moderate renal impairment (n = 12), after tenth dose): 0.67 (0.33, 6.00) h
estimated ratio Cmax,Day10 [1, 9]: 0.70
estimated ratio of the AUC24,Day10 [1, 9]: 1.30
AUC24,Day10 ([1]; normal renal function (n = 24), after tenth dose, geometric mean (CV)): 1028.8 (29.2) nmol·h/L
tmax,Day10 ([1]; normal renal function (n = 24), after tenth dose): 0.75 (0.33, 3.00) h
Cmax ([1]; read-out: Cmax,Day10, ESRD (n = 11), after tenth dose, geometric mean (CV)): 936 nM
AUC24,Day10 ([1]; severe renal impairment (n = 12), after tenth dose, geometric mean (CV)): 1522.8 (31.8) nmol·h/L
tmax,Day10 ([1]; severe renal impairment (n = 12), after tenth dose): 0.67 (0.17, 1.00) h
estimated ratio Cmax,Day10 [1, 10]: 1.06
estimated ratio of the AUC24,Day10 [1, 10]: 1.49
CLR ([2]; ESRD (n = 11)): 0.01 (508.51) L/h
CLR ([2]; mild renal impairment (n = 12)): 0.08 (87.88) L/h
CLR ([2]; moderate renal impairment (n = 12)): 0.09 (92.63) L/h
CLR ([2]; normal renal function (n = 24)): 0.06 (104.33) L/h
CLR ([2]; severe renal impairment (n = 12)): 0.04 (98.22) L/h
estimated ratio of AUC4 on day 9 during haemodialysis to AUC4 on day 10 ([3]; haemodialysis vs no haemodialysis): 0.95

CC[C@H](C)[C@H](NC(=O)[C@H](Cc1ccccc1)NC(=O)[C@H](CCC(=O)O)NC(=O)[C@H](CCCCNC(=O)COCCOCCNC(=O)COCCOCCNC(=O)CC[C@H](NC(=O)CCCCCCCCCCCCCCCCC(=O)O)C(=O)O)NC(=O)[C@H](C)NC(=O)[C@H](C)NC(=O)[C@H](CCC(N)=O)NC(=O)CNC(=O)[C@H](CCC(=O)O)NC(=O)[C@H](CC(C)C)NC(=O)[C@H](Cc1ccc(O)cc1)NC(=O)[C@H](CO)NC(=O)[C@H](CO)NC(=O)[C@@H](NC(=O)[C@H](CC(=O)O)NC(=O)[C@H](CO)NC(=O)[C@@H](NC(=O)[C@H](Cc1ccccc1)NC(=O)[C@@H](NC(=O)CNC(=O)[C@H](CCC(=O)O)NC(=O)C(C)(C)NC(=O)[C@@H](N)Cc1cnc[nH]1)[C@@H](C)O)[C@@H](C)O)C(C)C)C(=O)N[C@@H](C)C(=O)N[C@@H](Cc1c[nH]c2ccccc12)C(=O)N[C@@H](CC(C)C)C(=O)N[C@H](C(=O)N[C@@H](CCCNC(=N)N)C(=O)NCC(=O)N[C@@H](CCCNC(=N)N)C(=O)NCC(=O)O)C(C)C [semaglutide]
time to reach steady state (predicted) [4]: 4–5 weeks
detection in urine ([2]; urine samples days 10–11, except one subject in the ESRD group): not detected in urine; also recorded: not generally detected
AUC144–148 h,dial/AUC144–148 h,pred (estimated ratio) ([3]; observed during haemodialysis (day 16) over predicted): 0.97
intact semaglutide in urine, of the administered dose [5]: 3.1%
intact semaglutide in urine, of the administered dose [6]: less than 1%
intact semaglutide in urine [7]: not detected
